Tests used:
P2Y purinoceptor 1 = P2Y purinoceptor 1 (Homo sapiens, UniProt P47900); assay: Antagonist activity at P2Y1 receptor in human platelets by FLIPR assay in presence of 2-methylthio-ADP
In short: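 Washed human platelets with endogenous P2Y1; calcium signalling read by FLIPR with reduced protein (~0.1% BSA); agonist 2-methylthio-ADP at 1 µM; IC50 given as mean ± SD.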

Liver microsome [1] = assay: Metabolic stability in rat liver microsomes assessed as compound remaining; type: ADME
In short: (§1)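 Liver microsome stability: percent of compound remaining after incubation with […] (3 µM microsomes in some cases).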

Liver microsome [2] = assay: Metabolic stability in human liver microsomes assessed as compound remaining; type: ADME; in short: as §1
Platelet = assay: Inhibition of ADP-induced platelet aggregation in platelet-rich human plasma; type: functional
In short: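 Human platelet-rich plasma; aggregation triggered by 10 µM ADP; IC50 determined.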

Rattus norvegicus = assay: Antithrombotic activity in po dosed pentobarbital anesthetized rat assessed as reduction in FeCl2-induced thrombus weight administered 1 hr prior to FeCl2 challenge

Sequence of P2Y purinoceptor 1 (P47900 whole entry): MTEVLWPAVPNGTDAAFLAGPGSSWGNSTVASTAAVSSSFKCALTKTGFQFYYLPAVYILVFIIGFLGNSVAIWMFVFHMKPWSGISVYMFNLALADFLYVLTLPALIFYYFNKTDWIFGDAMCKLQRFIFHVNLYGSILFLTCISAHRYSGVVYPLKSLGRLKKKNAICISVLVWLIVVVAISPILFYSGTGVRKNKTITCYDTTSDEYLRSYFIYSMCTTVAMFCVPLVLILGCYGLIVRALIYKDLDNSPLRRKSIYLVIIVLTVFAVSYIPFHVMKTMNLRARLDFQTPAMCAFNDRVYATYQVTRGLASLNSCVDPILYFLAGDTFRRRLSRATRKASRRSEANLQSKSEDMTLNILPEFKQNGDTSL

Row | SMILES | IC50 (P2Y purinoceptor 1) [nM] | Stability (Liver microsome [1]) [%] | Stability (Liver microsome [2]) [%] | IC50 (Platelet) [nM] | IC50 (Rattus norvegicus) [nM]
1 | CC(C)(C)CN1CCC2(CC1)CN(c1ccccc1NC(=O)Nc1ccc(OC(F)(F)F)cc1)c1ccc(O)cc12 | > 150 | – | – | – | –
2 | CN(C)S(=O)(=O)c1ccc(O)c2c1C1(CCN(CC(C)(C)C)CC1)CN2c1ccccc1NC(=O)Nc1ccc(OC(F)(F)F)cc1 | 0.13 | 75 | 21 | 420 | –
3 | CC(C)(C)CN1CCC2(CC1)CN(c1ccccc1NC(=O)Nc1nc3ccc(F)cc3s1)c1c(O)ccc(Cl)c12 | 0.06 | 89 | 100 | 230 | –
4 | CC(C)(C)CN1CCC2(CC1)CN(c1ccccc1NC(=O)Nc1ccc(OC(F)(F)F)cc1)c1ccccc12 | – | – | – | – | 470

From ChEMBL document CHEMBL3286275, “Identification of 1-{2-[4-chloro-1'-(2,2-dimethylpropyl)-7-hydroxy-1,2-dihydrospiro[indole-3,4'-piperidine]-1-yl]phenyl}-3-{5-chloro-[1,3]thiazolo[5,4-b]pyridin-2-yl}urea, a potent, efficacious and orally bioavailable P2Y(1) antagonist as an antiplatelet agent” (Bioorg Med Chem Lett, 2014)
